Broadly, the MIC is the smallest concentration in the dilution series that meets the test's criterion for growth inhibition. A high value points to weaker potency. Broadly, the Cmax is the maximum level reached in the sampled fluid or tissue.

Data set [1] concerns Staphylococcus aureus. The data set can be described thus: Bactericidal activity against Staphylococcus aureus E19977 assessed as log reduction in cfu at 20 mg/liter after 24 hrs by time-kill study. Type of data set: functional, organism-based. Summed up: (§1)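 In vitro kinetic model simulating antibiotic elimination without inoculum change. Exponential-phase E19977 was added at a final 10^6.3 CFU/ml. Starting drug concentration matched the human free peak, with the human half-life simulated. Samples were plated on 5% blood agar at 0, 2, 4, 6, 8, 12 and 24 h, with growth controls in each run. Results are shown as mean and range, n = 2.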

Data set [2] has as its system Staphylococcus aureus. The data set can be described thus: Antibacterial activity against Staphylococcus aureus E19977 infected in NMRI mouse assessed as log reduction in extracellular bacterial cfu in peritoneum at 10 mg/kg, sc administered 2 hrs after infection measured after 4 hrs. Type of data set: functional, organism-based. Further details: dose 10 mg/kg. In outline:
(§2)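 Outbred female NMRI mice (25 to 30 g) received 0.5 ml of 10^7.7 CFU/ml inoculum in 5% mucin i.p. A single dose was given 2 h post-challenge, and mice were sampled 4 h later by 2.0 ml saline peritoneal wash, pooling two mice. Extracellular and intracellular fractions were separated by 300 × g centrifugation, lysostaphin, four HBSS washes and water lysis. Counts on blood agar; median of n = 8.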

The subject of data set [3] is Staphylococcus aureus. The data set can be described thus: Antibacterial activity against Staphylococcus aureus E19977 infected in NMRI mouse assessed as log reduction in intracellular bacterial cfu in peritoneum at 60 mg/kg, sc administered as single dose 2 hrs after infection measured upto 19 hrs. Details: dose 60 mg/kg. Type of data set: functional, organism-based. Summed up: (§3)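 NMRI mice were infected i.p. and given one or three doses (every 8 h), starting 2 h post-inoculation, at 200 mg/kg or 60 mg/kg, four mice per group. Peritoneal washes were sampled over 19 h of treatment. Total, extracellular and intracellular CFU/ml (lysostaphin separation) were compared with the pretreatment level; mean ± range, n = 2. Untreated controls were sampled only at 6 h of infection.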

For data set [4], the system named is Staphylococcus aureus. The data set can be described thus: Antibacterial activity against Staphylococcus aureus E19977 infected in NMRI mouse assessed as log reduction in intracellular bacterial cfu in peritoneum at 10 mg/kg, sc administered as single dose 3 hrs after infection measured after 4 hrs. Type of data set: functional, organism-based. Further details: dose 10 mg/kg. In outline:
(§4)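 NMRI mice were infected i.p. with S. aureus E19977 in 5% mucin. A single dose (60 mg/kg or 10 mg/kg) was given 1, 2 or 3 h after inoculation, four mice per group. Peritoneal wash was sampled after 4 h of treatment and separated into total, extracellular and intracellular counts by lysostaphin/centrifugation. Δlog10 CFU/ml was calculated against vehicle-treated mice infected for the same time (5, 6 or 7 h).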

The test system of data set [5] is Staphylococcus aureus. The data set can be described thus: Antibacterial activity against Staphylococcus aureus E19977 infected in NMRI mouse assessed as log reduction in intracellular bacterial cfu in peritoneum at 60 mg/kg, sc administered as single dose 2 hrs after infection measured within 4 hrs. Type of data set: functional, organism-based. Further details: dose 60 mg/kg. Summed up:
as §3

Data set [6] has as its system Staphylococcus aureus. The data set can be described thus: Antibacterial activity against Staphylococcus aureus E19977 infected in NMRI mouse assessed as log reduction in intracellular bacterial cfu in peritoneum at 10 mg/kg, sc administered as single dose 2 hrs after infection measured after 4 hrs. Type of data set: functional, organism-based. Details: dose 10 mg/kg. In outline:
as §4

Data set [7] has as its system Staphylococcus aureus. The data set can be described thus: Antibacterial activity against Staphylococcus aureus E19977 infected in NMRI mouse assessed as log reduction in bacterial cfu in peritoneum at 10 mg/kg, sc administered as single dose 2 hrs after infection measured after 4 hrs. Details: dose 10 mg/kg. Type of data set: functional, organism-based. In outline: as §4

Data set [8] concerns Staphylococcus aureus. The data set can be described thus: Bactericidal activity against Staphylococcus aureus E19977 assessed as log reduction in cfu at 2 mg/liter after 24 hrs by time-kill study. Type of data set: functional, organism-based. In outline:
as §1

Data set [9] has as its system Staphylococcus aureus. The data set can be described thus: Bactericidal activity against Staphylococcus aureus E19977 assessed as log reduction in cfu at 0.5 mg/liter after 24 hrs by time-kill study. Type of data set: functional, organism-based. Summed up:
as §1

For data set [10], the system named is Staphylococcus aureus. The data set can be described thus: Antibacterial activity against Staphylococcus aureus E19977 infected in NMRI mouse assessed as log reduction in extracellular bacterial cfu in peritoneum at 10 mg/kg, sc administered as single dose 3 hrs after infection measured after 4 hrs. Type of data set: functional, organism-based. Further details: dose 10 mg/kg. Summed up:
as §4

Data set [11] concerns Staphylococcus aureus. The data set can be described thus: Bactericidal activity against Staphylococcus aureus E19977 assessed as log reduction in cfu at 2 mg/liter upto 24 hrs by time-kill study. Type of data set: functional. Summed up:
(§5)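 Clinical bacteremia isolate (penicillin-resistant, methicillin-susceptible). Exponential-phase bacteria were placed in an in vitro kinetic model that simulates drug elimination without changing the inoculum. The starting drug level matched the human free peak serum concentration after a single dose, with simulated human elimination half-life. Samples were taken at 0, 2, 4, 6, 8, 12 and 24 h, with growth controls in each run.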

The test system of data set [12] is Staphylococcus aureus. The data set can be described thus: Antibacterial activity against Staphylococcus aureus E19977 infected in NMRI mouse assessed as log reduction in intracellular bacterial cfu in peritoneum at 10 mg/kg, sc administered 2 hrs after infection measured after 4 hrs. Type of data set: functional, organism-based. Details: dose 10 mg/kg. Summed up:
as §2

In data set [13] the test system is Staphylococcus aureus. The data set can be described thus: Antibacterial activity against Staphylococcus aureus E19977 infected in NMRI mouse assessed as log reduction in bacterial cfu in peritoneum at 10 mg/kg, sc administered as single dose 3 hrs after infection measured after 4 hrs. Type of data set: functional, organism-based. Details: dose 10 mg/kg. In outline: as §4

Data set [14] deals with Staphylococcus aureus. The data set can be described thus: Bactericidal activity against Staphylococcus aureus E19977 assessed as log reduction in cfu at 20 mg/liter upto 24 hrs by time-kill study. Type of data set: functional. In outline:
(§6)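 In vitro kinetic model: exponential-phase bacteria at a final 10^6.3 CFU/ml were exposed to a starting concentration set to the human free peak level. Elimination followed the simulated human half-life. Samples were taken at 0, 2, 4, 6, 8, 12 and 24 h and counted on 5% blood agar (detection limit 25 CFU/ml). Growth controls were included; n = 2.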

Data set [15] deals with Staphylococcus aureus. The data set can be described thus: Antibacterial activity against Staphylococcus aureus E19977 infected in NMRI mouse assessed as log reduction in bacterial cfu in peritoneum at 60 mg/kg, sc administered as single dose 2 hrs after infection measured upto 19 hrs. Type of data set: functional, organism-based. Further details: dose 60 mg/kg. Summed up: as §3

Data set [16] relates to Staphylococcus aureus. The data set can be described thus: Antibacterial activity against Staphylococcus aureus E19977 infected in NMRI mouse assessed as log reduction in intracellular bacterial cfu in peritoneum at 10 mg/kg, sc administered as single dose 1 hr after infection measured after 4 hrs. Type of data set: functional, organism-based. Further details: dose 10 mg/kg. In outline: as §4

Data set [17] concerns Staphylococcus aureus. The data set can be described thus: Bactericidal activity against Staphylococcus aureus E19977 assessed as log reduction in cfu at 1.5 mg/liter upto 24 hrs by time-kill study. Type of data set: functional. The settings on record: in the assay text read “2.0 mg/liter” for “1.5 mg/liter”. In outline:
as §5

Data set [18] relates to Staphylococcus aureus. The data set can be described thus: Bactericidal activity against Staphylococcus aureus E19977 assessed as log reduction in cfu at 1.5 mg/liter after 24 hrs by time-kill study. Type of data set: functional, organism-based. In outline: as §1
Data set [19] has as its system Staphylococcus aureus. The data set can be described thus: Bactericidal activity against Staphylococcus aureus E19977 assessed as log reduction in cfu at 9 mg/liter after 24 hrs by time-kill study. Type of data set: functional, organism-based. Summed up: as §1
Data set [20] relates to Staphylococcus aureus. The data set can be described thus: Antibacterial activity against Staphylococcus aureus E19977 by Etest. Type of data set: functional.
Data set [21] deals with Staphylococcus aureus. The data set can be described thus: Antibacterial activity against Staphylococcus aureus E19977 infected in NMRI mouse assessed as log reduction in extracellular bacterial cfu in peritoneum at 60 mg/kg, sc administered as single dose 2 hrs after infection measured upto 19 hrs. Type of data set: functional, organism-based. Details: dose 60 mg/kg. Summed up: as §3

Data set [22] concerns Staphylococcus aureus. The data set can be described thus: Antibacterial activity against Staphylococcus aureus E19977 infected in NMRI mouse assessed as log reduction in intracellular bacterial cfu in peritoneum at 60 mg/kg, sc administered 2 hrs after infection evry 8 hrs as three-dose regimen measured after 19 hrs. Type of data set: functional, organism-based. Further details: dose 60 mg/kg. Summed up: as §3

Data set [23] concerns Staphylococcus aureus. The data set can be described thus: Bactericidal activity against Staphylococcus aureus E19977 assessed as log reduction in cfu at 2 mg/liter after 12 hrs by time-kill study. Type of data set: functional. Summed up: as §5
Data set [24] deals with Staphylococcus aureus. The data set can be described thus: Antibacterial activity against Staphylococcus aureus E19977 infected in NMRI mouse assessed as log reduction in bacterial cfu in peritoneum at 10 mg/kg, sc administered as single dose 1 hr after infection measured after 4 hrs. Type of data set: functional, organism-based. Details: dose 10 mg/kg. In outline:
as §4

Data set [25] has as its system Staphylococcus aureus. The data set can be described thus: Antibacterial activity against Staphylococcus aureus E19977 infected in NMRI mouse assessed as log reduction in bacterial cfu in peritoneum at 10 mg/kg, sc administered 2 hrs after infection measured after 4 hrs. Type of data set: functional, organism-based. Further details: dose 10 mg/kg. Summed up: as §2

The test system of data set [26] is Serum. The data set can be described thus: Protein binding in human serum at 600 mg, po. Type of data set: ADME, organism-based. The settings on record: in vivo.
Data set [27] deals with Staphylococcus aureus. The data set can be described thus: Antibacterial activity against Staphylococcus aureus E19977 infected in NMRI mouse assessed as log reduction in extracellular bacterial cfu in peritoneum at 10 mg/kg, sc administered as single dose 2 hrs after infection measured after 4 hrs. Type of data set: functional, organism-based. Further details: dose 10 mg/kg. Summed up:
as §4

The subject of data set [28] is Staphylococcus aureus. The data set can be described thus: Antibacterial activity against Staphylococcus aureus E19977 infected in NMRI mouse assessed as log reduction in extracellular bacterial cfu in peritoneum at 10 mg/kg, sc administered as single dose 1 hr after infection measured after 4 hrs. Type of data set: functional, organism-based. Further details: dose 10 mg/kg. In outline: as §4

Data set [29] has as its system Serum. The data set can be described thus: Protein binding in human serum at 240 mg, im. Type of data set: ADME, cell-free.
The test system of data set [30] is Homo sapiens. The data set can be described thus: Half life in human at 240 mg, im. Type of data set: ADME, organism-based. Conditions: in vivo.
For data set [31], the system named is Homo sapiens. The data set can be described thus: Cmax in human at 240 mg, im. Further details: dose 240 mg, route […]. Conditions: in vivo. Type of data set: ADME, organism-based.
The subject of data set [32] is Staphylococcus aureus. The data set can be described thus: Bactericidal activity against Staphylococcus aureus E19977 assessed as log reduction in cfu at 9 mg/liter upto 24 hrs by time-kill study. Type of data set: functional, organism-based. Summed up:
as §6

Active and inactive are the calls of the source. Some results are limits rather than exact numbers.

As for `CO[C@H]1/C=C/O[C@@]2(C)Oc3c(C)c(O)c4c(O)c(c(/C=N/N5CCN(C)CC5)c(O)c4c3C2=O)NC(=O)/C(C)=C\C=C\[C@H](C)[C@H](O)[C@@H](C)[C@@H](O)[C@@H](C)[C@H](OC(C)=O)[C@@H]1C` [RIFAMPIN], the result in [1], in data set [2], in data set [3], in data set [4], in [5] and in data set [6] was inactive. Further, the outcome in data set [7], in data set [8], in data set [9], in data set [10], in data set [13] and in data set [15] was inactive. The outcome in [18], in data set [19], in [21], in data set [22] and in data set [27] was inactive. Further, the FC is 2 in data set [11], more than 2 in data set [14], 2 in [17] and 2 in data set [23]. The result in data set [12], in data set [16], in data set [24], in data set [25] and in data set [28] was Active. Moreover, the MIC in data set [20] was less than 0.016 µg/mL. This compound also gave an Activity in data set [26] of 80%.

On to GENTAMICIN [listing 1 of 2 here], for which, in [29], the Activity is 10%. Moreover, in data set [30], the t1/2 was 2 h. This compound came in with a Cmax in data set [31] of 10000 ng/mL.

Consider GENTAMICIN [listing 2 of 2 here], for which the outcome in data set [1], in data set [2], in data set [8], in data set [9], in [12] and in [18] was inactive. The result in data set [19] and in [25] was inactive. Also, the FC was more than 2 in data set [14] and 4 in [32]. The same compound came in with an MIC in [20] of 0.38 µg/mL.

Source of the values: ChEMBL document CHEMBL1649157, “Intracellular activity of antibiotics against Staphylococcus aureus in a mouse peritonitis model” (Antimicrob Agents Chemother, 2009).
